Test results as given in ChEMBL document CHEMBL2407075, “Sulphonamido-quinoxalines: search for anticancer agent” (Eur J Med Chem, 2013).

Key:
Format in all cases: functional
[1] = system: SF-539; experiment: Growth inhibition of human SF539 cells assessed as cell growth at 10^-7 M after 48 hrs by sulforhodamine B assay; conditions: SF-539, 48 h, read-out: Activity
[2] = system: RXF 393; experiment: Growth inhibition of human RXF393 cells assessed as cell growth at 10^-6 M after 48 hrs by sulforhodamine B assay; conditions: RXF 393, 48 h, read-out: Activity
[3] = system: 786-0; experiment: Growth inhibition of human 786-0 cells after 48 hrs by sulforhodamine B assay; conditions: 786-0, 48 h, read-out: LC50 (the source's name)
Summary of the method: (§1)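 Adherent cells in RPMI 1640 with 5% FBS and 2 mM L-glutamine were plated at 5000–40,000 cells/well and grown 24 h. Five concentrations (0.01–100 µM, DMSO stock) were added for 48 h at 37 °C. Cells were fixed with cold TCA (10% final) and stained with SRB, read at 515 nm. GI50 came from log concentration–growth curves against time-zero and control plates.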

[4] = system: OVCAR-8; experiment: Growth inhibition of human OVCAR8 cells assessed as cell growth at 10^-8 M after 48 hrs by sulforhodamine B assay; conditions: OVCAR-8, 48 h, read-out: Activity
[5] = system: NCI-H226; experiment: Growth inhibition of human NCI-H226 cells after 48 hrs by sulforhodamine B assay; conditions: NCI-H226, 48 h, read-out: LC50 (the source's name); summary of the method: as §1
[6] = system: UO-31; experiment: Growth inhibition of human UO31 cells assessed as cell growth at 10^-4 M after 48 hrs by sulforhodamine B assay; conditions: UO-31, 48 h, read-out: Activity
[7] = system: UACC-257; experiment: Growth inhibition of human UACC257 cells assessed as cell growth at 10^-7 M after 48 hrs by sulforhodamine B assay; conditions: UACC-257, 48 h, read-out: Activity
[8] = system: A549; experiment: Growth inhibition of human A549/ATCC cells assessed as cell growth at 10^-7 M after 48 hrs by sulforhodamine B assay; conditions: A549, 48 h, read-out: Activity
Summary of the method: (§2)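 Five-dose NCI-60 run (0.01, 0.1, 1, 10 and 100 µM, as 10-fold dilutions from a DMSO stock made at 400× the top final level). Cells were grown in RPMI 1640 with 5% FBS and 2 mM glutamine and plated for 24 h. They were then exposed for 48 h at 37 °C and 5% CO2. TCA fixation was followed by SRB staining with A515 read-out. Percent growth was taken relative to time-zero and control plates.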

[9] = Growth inhibition of human HCC2998 cells assessed as cell growth at 10^-8 M after 48 hrs by sulforhodamine B assay; conditions: HCC 2998, 48 h, read-out: Activity
Summary of the method: (§3)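 Five-dose screen at NCI. Cells in RPMI 1640 with 5% FBS and 2 mM L-glutamine, seeded at 5000–40,000 cells/well and grown 24 h at 37 °C, 5% CO2 before dosing, with time-zero plates TCA-fixed. Drug diluted from DMSO stock to 0.01, 0.1, 1, 10 and 100 µM final, 48 h. Cells fixed with cold TCA (10% final), stained with 0.4% SRB and read at 515 nm. Percent growth from Tz, control and test absorbances; GI50, TGI and LC50 from dose-response curves.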

[10] = system: NCI-H460; experiment: Growth inhibition of human NCI-H460 cells assessed as cell growth at 10^-6 M after 48 hrs by sulforhodamine B assay; conditions: NCI-H460, 48 h, read-out: Activity
[11] = system: HCT-116; experiment: Growth inhibition of human HCT116 cells assessed as cell growth at 10^-6 M after 48 hrs by sulforhodamine B assay; conditions: HCT-116, 48 h, read-out: Activity; summary of the method: as §3
[12] = system: OVCAR-4; experiment: Growth inhibition of human OVCAR4 cells assessed as cell growth at 10^-5 M after 48 hrs by sulforhodamine B assay; conditions: OVCAR-4, 48 h, read-out: Activity
[13] = system: HCT-15; experiment: Growth inhibition of human HCT15 cells assessed as cell growth at 10^-5 M after 48 hrs by sulforhodamine B assay; conditions: HCT-15, 48 h, read-out: Activity; summary of the method: as §3
[14] = system: LOX IMVI; experiment: Growth inhibition of human LOXIMVI cells assessed as cell growth at 10^-8 M after 48 hrs by sulforhodamine B assay; conditions: read-out: Activity
[15] = system: HOP-62; experiment: Growth inhibition of human HOP62 cells assessed as cell growth at 10^-5 M after 48 hrs by sulforhodamine B assay; conditions: HOP-62, 48 h, read-out: Activity; summary of the method: as §3
[16] = system: A498; experiment: Growth inhibition of human A498 cells assessed as cell growth at 10^-5 M after 48 hrs by sulforhodamine B assay; conditions: A498, 48 h, read-out: Activity; summary of the method: as §2
[17] = system: M14; experiment: Growth inhibition of human M14 cells assessed as cell growth at 10^-7 M after 48 hrs by sulforhodamine B assay; conditions: M14, 48 h, read-out: Activity
[18] = system: NCI-H522; experiment: Growth inhibition of human NCI-H522 cells assessed as cell growth at 10^-6 M after 48 hrs by sulforhodamine B assay; conditions: NCI-H522, 48 h, read-out: Activity
[19] = system: RPMI-8226; experiment: Growth inhibition of human RPMI8226 cells assessed as cell growth at 10^-5 M after 48 hrs by sulforhodamine B assay; conditions: RPMI-8226, 48 h, read-out: Activity
[20] = Growth inhibition of human HCC2998 cells after 48 hrs by sulforhodamine B assay; conditions: HCC 2998, 48 h; for CC50: read-out: LC50 (the source's name); summary of the method: as §1
[21] = system: T47D; experiment: Growth inhibition of human T47D cells assessed as cell growth at 10^-8 M after 48 hrs by sulforhodamine B assay; conditions: read-out: Activity
[22] = system: HT-29; experiment: Growth inhibition of human HT-29 cells assessed as cell growth at 10^-5 M after 48 hrs by sulforhodamine B assay; conditions: HT-29, 48 h, read-out: Activity; summary of the method: as §3
[23] = system: CAKI-1; experiment: Growth inhibition of human CAKI-1 cells assessed as cell growth at 10^-7 M after 48 hrs by sulforhodamine B assay; conditions: CAKI-1, 48 h, read-out: Activity; summary of the method: as §2
[24] = system: SF-295; experiment: Growth inhibition of human SF295 cells assessed as cell growth at 10^-7 M after 48 hrs by sulforhodamine B assay; conditions: SF-295, 48 h, read-out: Activity
[25] = system: SR; experiment: Growth inhibition of human SR cells assessed as cell growth at 10^-8 M after 48 hrs by sulforhodamine B assay; conditions: read-out: Activity
[26] = system: M14; experiment: Growth inhibition of human M14 cells after 48 hrs by sulforhodamine B assay; conditions: M14, 48 h, read-out: LC50 (the source's name); summary of the method: as §1
[27] = system: KM12; experiment: Growth inhibition of human KM12 cells assessed as cell growth at 10^-7 M after 48 hrs by sulforhodamine B assay; conditions: KM12, 48 h, read-out: Activity
[28] = system: PC-3; experiment: Growth inhibition of human PC3 cells assessed as cell growth at 10^-6 M after 48 hrs by sulforhodamine B assay; conditions: PC-3, 48 h, read-out: Activity
[29] = system: NCI-H23; experiment: Growth inhibition of human NCI-H23 cells assessed as cell growth at 10^-5 M after 48 hrs by sulforhodamine B assay; conditions: NCI-H23, 48 h, read-out: Activity

Work on `O=S(=O)(Nc1ccccn1)c1ccc2nc(-c3ccccc3)c(-c3ccccc3)nc2c1` yielded a growth at 0.1 µM [1] of 94%, a growth at 1 µM [2] of 96% and a CC50 [3] greater than 100 µM. For the same compound, the growth at 0.01 µM [4] was 100%, the CC50 [5] was greater than 100 µM and the growth at 100 µM [6] was 59%. For the same compound, the growth at 0.1 µM [7] was 103%, the growth at 0.1 µM [8] was 98% and the growth at 0.01 µM [9] was 99%. It also gave a growth at 1 µM [10] of 94%, a growth at 1 µM [11] of 75% and a growth at 10 µM [12] of 10%. For the same compound, the growth at 10 µM [13] was 3%, the growth at 0.01 µM [14] was 97% and the growth at 10 µM [15] was 16%. For the same compound, the growth at 10 µM [16] was -8%, the growth at 0.1 µM [17] was 89% and the growth at 1 µM [18] was 74%. The growth at 10 µM [19] was -48%, the CC50 [20] was greater than 100 µM and the growth at 0.01 µM [21] was 95%. For the same compound, the growth at 10 µM [22] was -37%, the growth at 0.1 µM [23] was 93% and the growth at 0.1 µM [24] was 91%. It also gave a growth at 0.01 µM [25] of 93%, a CC50 [26] greater than 100 µM and a growth at 0.1 µM [27] of 99%. It also gave a growth at 1 µM [28] of 60% and a growth at 10 µM [29] of 4%.

`O=S(=O)(Nc1ccc(Cl)cc1)c1ccc2nc(-c3ccccc3)c(-c3ccccc3)nc2c1` showed a growth at 0.1 µM [1] of 96%, a growth at 1 µM [2] of 98% and a CC50 [3] greater than 100 µM. The growth at 0.01 µM [4] was 96%, the CC50 [5] was greater than 100 µM and the growth at 100 µM [6] was 75%. For the same compound, the growth at 0.1 µM [7] was 99%, the growth at 0.1 µM [8] was 97% and the growth at 0.01 µM [9] was 99%. The growth at 1 µM [10] was 94%, the growth at 1 µM [11] was 80% and the growth at 10 µM [12] was 12%. The growth at 10 µM [13] was 3%, the growth at 0.01 µM [14] was 99% and the growth at 10 µM [15] was 13%. The growth at 10 µM [16] was -5%, the growth at 0.1 µM [17] was 85% and the growth at 1 µM [18] was 88%. The growth at 10 µM [19] was -45%, the TGI [20] was greater than 100 µM and the CC50 [20] was greater than 100 µM. The growth at 0.01 µM [21] was 95%, the growth at 10 µM [22] was -55% and the growth at 0.1 µM [23] was 88%. It also gave a growth at 0.1 µM [24] of 90%, a growth at 0.01 µM [25] of 92% and a CC50 [26] greater than 100 µM. It also gave a growth at 0.1 µM [27] of 94%, a growth at 1 µM [28] of 63% and a growth at 10 µM [29] of 4%.
